Most compounds without a hit are left out; they make up all but 1.9% or so of the library.
UHRF1 binding: human UHRF1 methylated DNA binding inhibitors | Q96T88 | UHRF1 binding to methylated oligo, TR-FRET | inhibition, % at 4.4 µM | 370,000 tested, 0.75% active; in the data active = inhibition above about 21%;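 note: UHRF1 SRA domain binding a hemimethylated CpG hairpin DNA probe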
Target sequence (Q96T88 whole entry, looked up, the tested form may be a part): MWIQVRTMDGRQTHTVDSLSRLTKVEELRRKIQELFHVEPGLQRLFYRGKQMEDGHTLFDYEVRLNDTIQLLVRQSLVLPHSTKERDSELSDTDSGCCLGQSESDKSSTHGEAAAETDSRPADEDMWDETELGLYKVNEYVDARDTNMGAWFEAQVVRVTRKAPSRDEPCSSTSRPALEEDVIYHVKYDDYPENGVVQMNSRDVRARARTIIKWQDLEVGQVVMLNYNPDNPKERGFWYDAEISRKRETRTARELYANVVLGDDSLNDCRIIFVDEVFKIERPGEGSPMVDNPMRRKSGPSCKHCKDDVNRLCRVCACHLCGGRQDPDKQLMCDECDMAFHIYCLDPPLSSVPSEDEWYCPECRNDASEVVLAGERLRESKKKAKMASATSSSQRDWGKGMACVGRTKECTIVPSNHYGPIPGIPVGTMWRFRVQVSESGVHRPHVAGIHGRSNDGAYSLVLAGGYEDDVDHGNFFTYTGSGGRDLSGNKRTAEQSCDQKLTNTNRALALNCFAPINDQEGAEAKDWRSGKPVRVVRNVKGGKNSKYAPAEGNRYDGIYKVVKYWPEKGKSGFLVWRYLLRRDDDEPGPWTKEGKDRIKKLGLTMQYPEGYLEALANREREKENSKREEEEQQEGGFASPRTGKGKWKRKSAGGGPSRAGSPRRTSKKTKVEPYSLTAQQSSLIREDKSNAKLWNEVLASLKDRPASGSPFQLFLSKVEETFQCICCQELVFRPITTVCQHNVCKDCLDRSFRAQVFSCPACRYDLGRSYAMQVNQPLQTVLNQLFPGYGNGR
Casp6 inh: blocks human caspase-6 cleavage activity. AID 686996. P55212. inhibition, % at 12.5 µM. 350,000 tested, 0.53% active. purified caspase-6, Z-VEID-R110 cleavage fluorescence;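 active = mean inhibition across replicates at least about 35%, with every replicate also reaching that limit, limit read from the data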
TDP2 inh: TDP2 (human) inhibition, absorbance primary screen | O95551 | 370,000 tested, 0.34% active | inhibition, % at 12.8 µM | recombinant TDP2, T5PNP hydrolysis, p-nitrophenol absorbance 415 nm;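 active = inhibition above the mean of all tested compounds plus 3 SD, set per campaign, cut at about 25% in these data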
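Material: recombinant human TDP2; quantity: TDP2 enzyme at 120 nM final; medium: Tris-HCl pH 7.5 with MgCl2; compound: single concentration, 12.8 µM nominal, with 1% DMSO; incubation: 2 h enzyme incubation at 37 °C; signal: epi absorbance; measure: percent inhibition; benchmarks: high control without enzyme, low control DMSO plus TDP2; repeats: singlicate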
NSD2 HMT inh: NSD2 (human) methyltransferase inhibition. O96028. NSD2 peptide methylation, AlphaScreen, 120 min. inhibition, % at 12.5 µM. 310,000 tested, 0.54% active. AID 743445; in the data active = inhibition above about 50%
LEDGF integ inh: blocks HIV-1 LEDGF/p75-dependent DNA integration; TR-FRET IN-LEDGF/p75 DNA integration, Eu/Cy5; inhibition, % at 3.7 µM; 370,000 tested, 0.64% active;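 active = inhibition above the screen-wide mean plus 3 SD, cut at about 13% in these data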;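 note: signal is the Cy5 over europium emission ratio at 671 and 618 nm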
MBD2 DNA inh: MBD2-methylated oligo binding inhibition. inhibition, % at 4.4 µM. TR-FRET, MBD2 binding to methylated oligonucleotide. Q9UBB5. AID 686964. 370,000 tested, 0.31% active; in the data active = inhibition above about 13%
Large screens that a line does not name were inactive.

COc1cccc(CNC(=O)c2ccc(CS(=O)(=O)Cc3ccccc3C)o2)c1	UHRF1 binding 24
Cc1ccc(NC(=O)C2CCN(S(=O)(=O)c3c(C)noc3/C=C/c3ccco3)CC2)nc1	none (no result: Casp6 inh)
COc1ccc(-c2cc(C(=O)Nc3ccc(C)c(C)c3)no2)cc1	none
CCCCn1c(N)c(N(CCOC)C(=O)CSCc2ccccc2C)c(=O)[nH]c1=O	UHRF1 binding 33
CC(=O)c1ccc(NC(=O)[C@@]2(CC(=O)O)CC(/C=C/c3ccccc3)=NO2)cc1	UHRF1 binding 54
COc1cccc(=O)c2c(C)n(-c3cc(C)cc(C)c3)c(C)c12	none (no result: Casp6 inh)
CC1NC(=O)NC1CCCCC(=O)O (stereo not drawn)	none (no result: Casp6 inh)
O=C(C[C@@H]1CC[C@@H](NC(=O)Nc2cccc(F)c2)[C@H](CO)O1)NCC1CC1	none (no result: UHRF1 binding, TDP2 inh, NSD2 HMT inh, LEDGF integ inh, MBD2 DNA inh)
O=C(C[C@@H]1CC[C@@H]2[C@H](COC[C@@H](O)CN2Cc2ccccc2)O1)N[C@@H]1CCN(Cc2ccccc2)C1	none (no result: UHRF1 binding, TDP2 inh, NSD2 HMT inh, LEDGF integ inh, MBD2 DNA inh)
Nc1ccc(Cc2ccc(N)c(C(=O)O)c2)cc1C(=O)O	Casp6 inh 43.7
CC(C)C[C@@H](CN1CCC[C@H]1CN1C(=O)C(=O)NC[C@@H]1Cc1ccc(O)cc1)N1C[C@H](Cc2ccccc2)N(CCc2ccccc2)C(=O)C1=O	none (no result: NSD2 HMT inh)
CC(C)NC(=O)N(C)C[C@@H]1Oc2ccc(NS(=O)(=O)c3ccccc3)cc2CC(=O)N([C@@H](C)CO)C[C@H]1C	none (no result: UHRF1 binding, TDP2 inh, NSD2 HMT inh, LEDGF integ inh, MBD2 DNA inh)
Cc1ccc(CC(=O)N(Cc2ccccc2)c2ccccn2)cc1	none
Cc1ccc(NC(=O)CCCCCC2NC(=O)NC2C)cc1 (stereo not drawn)	NSD2 HMT inh 136 (no result: UHRF1 binding, TDP2 inh, LEDGF integ inh, MBD2 DNA inh)
O=C1c2sc3nc4n(c(=O)c3c2CCC1Br)CCCCC4 (stereo not drawn)	NSD2 HMT inh active (no result: Casp6 inh)
COc1ccc(NC(=O)Nc2ccc3c(c2)CC(=O)N([C@H](C)CO)C[C@@H](C)[C@@H](CN(C)C(=O)Nc2ccccc2)O3)cc1	none (no result: UHRF1 binding, TDP2 inh, NSD2 HMT inh, LEDGF integ inh, MBD2 DNA inh)
COc1ccc(NC(=O)N(C)C[C@@H]2Oc3ccc(NS(=O)(=O)c4ccc(F)cc4)cc3CC(=O)N([C@H](C)CO)C[C@@H]2C)cc1	none (no result: UHRF1 binding, TDP2 inh, NSD2 HMT inh, LEDGF integ inh, MBD2 DNA inh)
Cc1ccc(N2CC(C(=O)OCC(=O)Nc3cccc(Cl)c3C)CC2=O)cc1 (stereo not drawn)	UHRF1 binding 90
O=C(CC(F)(F)F)N1C[C@H]2[C@@H](c3ccccc31)[C@H](CO)N2CC1CCCCC1	none (no result: UHRF1 binding, TDP2 inh, NSD2 HMT inh, LEDGF integ inh, MBD2 DNA inh)
CCCn1c2ccc(C)cc2c2nnc(SCCN3CCOCC3)nc21	none
O=[N+]([O-])c1cc(Cc2ccccc2)cc(C=Nc2ccc(N3CCOCC3)cc2)c1O	none (no result: UHRF1 binding, Casp6 inh, TDP2 inh, LEDGF integ inh, MBD2 DNA inh)
COc1ccc(-n2cnnc2SCC(=O)Nc2cccnc2Cl)cc1	UHRF1 binding 21
CCNC(=O)C[C@H]1C=C[C@@H](NC(=O)NC2CCCCC2)[C@@H](CO)O1	none (no result: UHRF1 binding, TDP2 inh, NSD2 HMT inh, LEDGF integ inh, MBD2 DNA inh)
CCCCCCCCC(=O)c1c(OC)oc(C=O)cc1=O	Casp6 inh 71.6
O=C(COc1ccccc1F)NCc1nc2ccccc2[nH]1	UHRF1 binding 22
C[C@H]1CN([C@@H](C)CO)S(=O)(=O)c2ccc(-c3ccc(C(=O)N(C)C)cc3)cc2O[C@H]1CN(C)Cc1ccccc1C(=O)O	none (no result: UHRF1 binding, TDP2 inh, NSD2 HMT inh, LEDGF integ inh, MBD2 DNA inh)
O=[N+]([O-])c1ccc2c(c1)ncn2CCc1ccccc1	UHRF1 binding 26.3
C[C@@H]1CN([C@@H](C)CO)C(=O)c2ccccc2-c2ccccc2CO[C@@H]1CN(C)C	none (no result: UHRF1 binding, TDP2 inh, NSD2 HMT inh, LEDGF integ inh, MBD2 DNA inh)
CCOc1ccc(CCNC(=O)Nc2ccccc2C)cc1OCC	UHRF1 binding 21.1
CC(C)CNC(=O)C1(C)CCCCCN1C(=O)c1cccnc1 (stereo not drawn)	Casp6 inh 56
